UBC13 polyUb: blocks human UBC13 polyubiquitin chain formation | P61088 | TR-FRET | inhibition, % at 20 µM | actives 0.47% (n = 330,000) | AID 485273; in the data active = inhibition above about 45%, passing the limit was not always enough
Target sequence (P61088 whole entry, looked up): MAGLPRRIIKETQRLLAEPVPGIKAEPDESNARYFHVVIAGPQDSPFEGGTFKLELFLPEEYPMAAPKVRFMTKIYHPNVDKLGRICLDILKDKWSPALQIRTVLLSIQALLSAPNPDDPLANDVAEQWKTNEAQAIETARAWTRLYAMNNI
PREPL inhibitor: inhibitors of human prolyl oligopeptidase-like enzyme PREPL. Q4J6C6. recombinant PREPL, fluorescence polarization activity-based probe. inhibition, % at 5.96 µM. actives 0.68% (n = 320,000);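 note: 0% = enzyme with DMSO and 100% = wells lacking enzyme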
MEKK3 PB1 HTS: modulators (inhibitors or enhancers) of MEK5 binding to human MEKK3 PB1 domain; AID 1529; actives 1.4% (n = 290,000); bead-based flow cytometry, Alexa488-MEK5 binding to MEKK3; actives lie on both sides; 0 = blocked by unlabeled MEK5, 100 = vehicle; Q99759; binding response (% of control), % at 10 µM;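 active = binding response more than 3 SD above or below the average of its plate-row segment, actives on both sides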;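 note: Alexa488 bead fluorescence after subtracting the streptavidin-only scavenger bead signal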
Apaf-1 inh: human Apaf-1 inhibition; O14727; reconstituted apoptosome caspase-3 activity, DEVD-Rh110 fluorescence; inhibition, % at 20 µM; actives 0.71% (n = 330,000); AID 489030; active = inhibition of at least 40% at 20 µM;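 note: plate controls were DMSO wells for no effect and DEVD-CHO caspase inhibitor wells for full effect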
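Material: reconstituted apoptosome with Apaf-1, cytochrome c, caspase-9, procaspase-3, dATP; medium: pH 7.5 Hepes buffer with CHAPS, BSA, DTT; also added: cytochrome c and DEVD-Rh110 substrate; timing: 30 min plus 50 min, RT; signal: Rh110 fluorescence intensity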
MEKK2wt PB1 HTS: raises or lowers MEK5 binding to wildtype human MEKK2 PB1 domain; actives 1.1% (n = 290,000); bead flow cytometry, Alexa488-MEK5 binding to MEKK2 WT; actives lie on both sides; binding response (% of control), % at 10 µM; in the data active = binding response below about 67% or above about 130%
MEKK2mut PB1 HTS: signal of MEK5 binding to mutant human MEKK2 PB1 domain | bead flow cytometry, Alexa488-MEK5 binding to MEKK2 mutant | percent response, % at 10 µM | actives 0.35% (n = 290,000) | AID 1530; in the data active = percent response above about 24%, passing the limit was not always enough
PREPL confirm: human PREPL inhibition, confirmation; inhibition, % at 5.96 µM; actives 67% (n = 2,000); recombinant PREPL, fluorescence polarization activity probe; shares compounds with PREPL inhibitor;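 note: 0% = protein with DMSO and 100% = wells lacking protein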
Active calls of the source: *; . = no result shown. Most compounds without a hit are left out; they make up all but 3.1% or so of the library. Cut-off read from the data, not from the text of the source, unless noted: active = inhibition above about 43%; inactive = the rest.

SMILES | UBC13 polyUb | PREPL inhibitor | MEKK3 PB1 HTS | Apaf-1 inh | MEKK2wt PB1 HTS | MEKK2mut PB1 HTS | PREPL confirm
CCc1noc(C)c1C(=O)OCC(=O)c1ccccc1OC | 2 | -2 | 98 | 10 | 100 | -4 | .
O=C1OC[C@H]2CCCN2C(=O)[C@@H](CC(=O)N(CCO)Cc2ccccc2)C/C=C\CC[C@H]1Cc1ccc(F)cc1 | 5 | 45* | . | 31 | . | . | 41
O=c1cnc2ccccc2n1Cc1ccccc1C(F)(F)F | 2 | -5 | 102 | 10 | 100 | -3 | .
Cc1ccc(C(c2nnnn2Cc2cccs2)N2CCN(C(=O)c3ccco3)CC2)cc1 (centres undefined) | 4 | -7 | 105 | 8 | 107 | 5 | .
N#C/C(=C(/O)COc1ccccc1)c1nc2ccccc2s1 | -11 | 21 | 100 | 2 | 93 | -7 | .
CN(C)c1ccc(C(CNC(=O)c2ccccc2)c2c[nH]c3ccccc23)cc1 (centres undefined) | -4 | 51* | 91 | 2 | 92 | -3 | 59*
Cc1ccc(C(=O)Oc2cc(C)n(C)c(=O)c2)cc1 | -7 | 47* | 103 | 8 | 105 | 8 | 26
COc1ccc2[nH]c3c(c2c1)CCN1C(=O)C(CC(=O)NCCCN(C)C)C[C@H](C(=O)N2CCCCC2)[C@@]31CCc1ccccc1 (some centres undefined) | . | . | . | 37 | . | . | .
CCN(Cc1ccc2c(c1)OCCO2)C(=O)CN1C(=O)NC2(CCc3ccccc32)C1=O (centres undefined) | -4 | 1 | . | 11 | . | . | .
CCOC(=O)c1[nH]c2cc(OC)c(OC)cc2c1NC(=O)CN1CCN(c2ccc(OC)cc2)C(C)C1 (centres undefined) | 4 | 85* | 102 | 12 | 102 | -2 | 78*
CC(Sc1nnc(-c2ccccc2F)n1C)C(=O)NC1CCCCC1 (centres undefined) | 8 | 15 | . | -1 | . | . | .
COC(=O)[C@@]12CCCCN1[C@H](c1ccc(-c3ccc(F)cc3)cc1)[C@@H]1C(=O)N(C)C(=O)[C@@H]12 | -4 | 54* | . | 29 | . | . | 44*
COc1ccc(-n2c(N)c(C(=O)Nc3c(C)n(C)n(-c4ccccc4)c3=O)c3nc4ccccc4nc32)cc1 | -5 | -1 | 92 | 28 | 91 | -8 | .
O=C(CCN1CCCCCC1)Nc1ccc2c(c1)OCCO2 | 2 | 45* | 107 | 8 | 100 | -2 | 12
O=C(NCc1ccccn1)C1(C(F)(F)F)C/C(=C\CCO)CCCO1 (centres undefined) | 3 | 17 | 93 | 9 | 97 | 0 | .
Cc1ccc(C)c(S(=O)(=O)N2CCCC2CNC(=O)C(=O)NCc2ccccc2C)c1 (centres undefined) | 1 | 12 | . | 21 | . | . | .
C[C@H]1CN([C@@H](C)CO)C(=O)Cc2cc(NS(C)(=O)=O)ccc2O[C@@H]1CN(C)Cc1ccc(Cl)c(Cl)c1 | 9 | 47* | . | 12 | . | . | 33
CC(=O)Nc1ccc(C(=O)Cn2c3[n+](c4c(F)c(F)ccc42)CCCCC3)cc1 | 7 | 47* | 103 | -2 | 104 | 2 | 56*
Cc1noc(NS(=O)(=O)c2ccc(NC(=O)Nc3ccc(Cl)c(Cl)c3)cc2)c1C | -22 | 48* | 96 | 21 | 92 | -12 | 46*
O=C(C[C@@H]1C/C=C\C[C@@H](Cc2ccc(F)cc2)C(=O)OC[C@H]2CCCN2C1=O)N[C@H](CO)Cc1ccccc1 | 2 | 45* | . | 14 | . | . | 47*
CN1CCN(c2ccc(NC(=O)COc3ccc4ccccc4c3)cc2)CC1 | 8 | 52* | 101 | 9 | 117 | 10 | 58*
CC1CCC(C(C)C)C(OC(=O)Cn2c(-c3ccc(Cl)cc3)[n+](C)c3ccccc32)C1 (centres undefined) | 25 | 43* | 98 | 15 | 105 | -3 | 47*
N#Cc1c2n(c(=S)n(-c3ccccc3)c1=O)CCCCC2 | 6 | -1 | 98 | -12 | 94 | -7 | .
COc1cc(/C=N/NC(=S)NC(C)C)ccc1OCC(=O)Nc1c(C)cc(C)cc1C | -16 | -10 | 97 | 1 | 100 | -2 | .
O=Cc1ccccc1OCCOc1ccc([N+](=O)[O-])cc1 | -12 | 43* | 102 | 15 | 85 | -10 | 40
SMILES | UBC13 polyUb | PREPL inhibitor | MEKK3 PB1 HTS | Apaf-1 inh | MEKK2wt PB1 HTS | MEKK2mut PB1 HTS | PREPL confirm
FC(F)(F)c1cccc(NC(=S)NNC(=S)Nc2cccc(C(F)(F)F)c2)c1 | -21 | 22 | 102 | 2 | 107 | -5 | .
CCC(CNc1cc(OC)cc2cccnc12)NC1CCCCC1 (centres undefined) | . | 54* | 97 | . | 111 | 22 | 44*
O=C(CSc1ccc(Cl)cc1)Nc1ccc(NC(=O)c2ccco2)cc1 | 0 | -5 | 97 | -21 | 98 | 1 | .
CSc1nnc(NC(=O)c2cc(=O)c3cc(C)cc(C)c3o2)s1 | -8 | 7 | 78 | 9 | 84 | -19 | .
O=C1OC[C@H]2CCCN2C(=O)[C@@H](CC(=O)N(CCO)Cc2ccccc2)C/C=C\C[C@H]1Cc1ccc(F)cc1 | 20 | 54* | . | 15 | . | . | 45*
CC(C)(CNC(=O)c1cc([N+](=O)[O-])ccc1N1CCC(Cc2ccccc2)CC1)N1CCOCC1 | 3 | 45* | . | 18 | . | . | 35
Nc1[nH]n2c(=O)c3c(nc2c1N=Nc1ccccc1)CCCC3 | -210 | 64* | 96 | 28 | 91 | -3 | 60*
Cc1ccccc1C(=O)N1CCN(c2ccc(NC(=O)CSc3ccc(Cl)cc3)cc2)CC1 | -10 | 65* | 97 | 24 | 99 | -2 | 51*
C/C(=N\Nc1ccc([N+](=O)[O-])cc1)c1cccc(N)c1 | -67 | 55* | . | 2 | . | . | 46*
CC(=O)Oc1ccc(C(=O)Nc2ccccc2C(=O)Nc2ccc(C(=O)O)cc2)cc1 | -10 | 6 | 100 | 1 | 105 | 0 | .
O=C1OC[C@@H]2CCCN2C(=O)[C@@H](CC(=O)N(CCO)Cc2ccccc2)C/C=C\C[C@H]1Cc1ccc(F)cc1 | 10 | 53* | . | 23 | . | . | 40
CC(C)(C)[C@H]1COC(=O)[C@H](Cc2ccc(F)cc2)CC/C=C/C[C@@H](CC(=O)N[C@H](CO)Cc2ccccc2)C(=O)N1 | -6 | 46* | . | 20 | . | . | 49*
Cc1ccc2c(CC(=O)Nc3ccc(N4CCN(C)CC4)cc3C)coc2c1 | 9 | 61* | 98 | -8 | 116 | 10 | 60*
